# Test: LAP4-GFP expression modulators in yeast, confirmation, cell-based, cherry picks, flow cytometry, mother/daughter gates (AID 2271);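 further: ratio of sample to DMSO plate mean so 100% equals DMSO level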
# Conditions: S. cerevisiae LAP4-GFP strain, 3 h, measured here: daughter cell gate response, at 10 µM, stronger effect = higher value, 100 means same as DMSO control
# How it was run: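 System: GFP-fusion yeast strain; Incubation: compound exposure 3 h at 30 °C, end-over-end rotation; Measured by: GFP by flow cytometry; Read-out: median GFP fluorescence as percent of plate-mean DMSO wells; Medium: synthetic complete (SC) yeast growth medium; Compound: single test-compound dose, 10 µM final; Benchmarks: DMSO-only negative wells, rapamycin 400 ng/mL positive wells.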
row,Compound,GFP response relative to DMSO
1,COC(=O)c1ccccc1Sc1ncnc2onc(C)c12,106%
2,CC(C)(C)C(=O)C(Cl)C(=O)Nc1ccccc1 (stereo not given),186%
3,O=[N+]([O-])c1ccc(S(=O)(=O)c2cccc(C(F)(F)F)c2)nc1,180%
4,Cc1cccn2c(=O)c(/C=C(\C#N)C(=O)NC3CCS(=O)(=O)C3)c(N3CC(C)OC(C)C3)nc12 (stereo not given),96%
5,CCc1nnc(NC(=O)c2ccc(S(=O)(=O)N(CCOC)CCOC)cc2)o1,96%
6,Cc1ccc(N(C(=O)CCCC(=O)Nc2ccccn2)C(C(=O)NC2CCCC2)c2ccc(O)cc2)cc1C (stereo not given),98.7%
7,COc1ccc(OC)c(C2C(C(=O)Nc3nc4ccccc4s3)=C(C)NC3=C2C(=O)CCC3)c1 (stereo not given),86.4%
8,O=[N+]([O-])c1ccc(-c2cn3nc(-c4ccccc4)c(-c4ccccc4)nc3n2)cc1,115%
9,COc1ccccc1OC(C)C(=O)Nc1ccccc1C(=O)NCC1CCCO1 (stereo not given),97.9%
10,COc1ccc(NS(=O)(=O)c2cccc3ccccc23)cc1,97.6%
11,O=C(c1ccc2ccccc2c1)N1CCN(c2ccc(O)cc2)CC1,102%
12,O=C1c2ccsc2SCCN1Cc1cccc(Cl)c1,104%
13,CCCOc1ccc(C(=O)NNC(=S)NC(=O)CC)cc1,120%
14,Cc1cccc(N2C(=O)c3cccc4c(N(C)CCO)ccc(c34)C2=O)c1,106%
15,Cc1ccc(-n2ncc(C#N)c2/N=C/N(C)C)cc1,101%
16,C=CCOc1ccccc1C(=O)/C=C1/C(=O)Nc2ccccc21,130%
17,O=c1cnnc(SCc2ccc([N+](=O)[O-])cc2)[nH]1,101%
18,Cc1ccc(S(=O)(=O)N2CCCC2C(=O)Oc2ccccc2)cc1 (stereo not given),99.2%
19,COCCNc1c(-c2ccc(O)cc2)nc2ccc(Cl)cn12,99.2%
20,O=C(Nc1nc(-c2ccc(F)cc2)cs1)c1cnccn1,97.9%

row,Compound,GFP response relative to DMSO
1,CS(=O)(=O)N1N=C(c2ccc3nccnc3c2)CC1c1ccccc1 (stereo not given),102%
2,O=C(NCCCSc1ccccc1)c1cc(Cl)ccc1O,104%
3,COc1ccc(N2C(=O)CC(Sc3ncn[nH]3)C2=O)c(OC)c1 (stereo not given),161%
4,CN1CCSc2ccc(C(=O)Nc3cccc(F)c3)cc21,115%
5,CCN(CC)CCCN(C(=O)c1ccc(Br)cc1)c1nc(-c2ccc(OC)cc2)cs1,99%
6,O=C(Nc1nccs1)C1CCCN1S(=O)(=O)c1ccc(F)cc1 (stereo not given),100%
7,O=C(c1ccccc1)c1ccccc1N1C(=O)C=CC1=O,156%
8,COc1ccc(N2CCN(C(=O)C3CCCN(S(=O)(=O)c4ccc(C)cc4)C3)CC2)cc1 (stereo not given),104%
9,Cc1cc(NCCCN2CCOCC2)n2nc(C)c(-c3ccc(F)cc3)c2n1,97.5%
10,CCC(C)(C)n1nnnc1C(c1ccc(O)c(OC)c1)N1CCc2ccccc2C1 (stereo not given),99.3%
11,COc1ccc(-c2csc(Nc3ncccc3C)n2)cc1,104%
12,O=S(=O)(Nc1ccc(Br)cc1)c1cccc2nonc12,95%
13,O=C(CSc1nnc(C2COc3ccccc3O2)o1)N1CCCC1 (stereo not given),98.2%
14,CCc1noc(C)c1C(=O)Nc1nc2ccc(OC)cc2s1,108%
15,CCc1ccc(C(=O)/C=C/c2ccc([N+](=O)[O-])o2)cc1,141%
16,CSc1ccc(-c2cc(=O)c3ccccc3o2)cc1,110%
17,COc1ccccc1C(=O)N1CCN(c2cccc(C(F)(F)F)c2)CC1,96.5%
18,COc1cc(/C=C2\N=C(c3ccccc3)OC2=O)ccc1OCc1c(C)no[n+]1[O-],97.9%
19,CC(C)C(=O)Nc1ccc(NC(=O)c2cc3ccccc3o2)cc1,101%
20,CCOC(=O)Cc1csc(NC(=O)CSc2nnc(-c3ccc(C)cc3)o2)n1,101%

# Same assay, conditions: S. cerevisiae LAP4-GFP strain, 3 h, measured here: mother cell gate response, at 10 µM, stronger effect = higher value, 100 means same as DMSO control
row,Compound,GFP response relative to DMSO
1,COC(=O)c1ccccc1Sc1ncnc2onc(C)c12,112%
2,CC(C)(C)C(=O)C(Cl)C(=O)Nc1ccccc1 (stereo not given),271%
3,O=[N+]([O-])c1ccc(S(=O)(=O)c2cccc(C(F)(F)F)c2)nc1,221%
4,Cc1cccn2c(=O)c(/C=C(\C#N)C(=O)NC3CCS(=O)(=O)C3)c(N3CC(C)OC(C)C3)nc12 (stereo not given),92.9%
5,CCc1nnc(NC(=O)c2ccc(S(=O)(=O)N(CCOC)CCOC)cc2)o1,90.8%
6,Cc1ccc(N(C(=O)CCCC(=O)Nc2ccccn2)C(C(=O)NC2CCCC2)c2ccc(O)cc2)cc1C (stereo not given),98.3%
7,COc1ccc(OC)c(C2C(C(=O)Nc3nc4ccccc4s3)=C(C)NC3=C2C(=O)CCC3)c1 (stereo not given),82.9%
8,O=[N+]([O-])c1ccc(-c2cn3nc(-c4ccccc4)c(-c4ccccc4)nc3n2)cc1,114%
9,COc1ccccc1OC(C)C(=O)Nc1ccccc1C(=O)NCC1CCCO1 (stereo not given),97.5%
10,COc1ccc(NS(=O)(=O)c2cccc3ccccc23)cc1,97.2%
11,O=C(c1ccc2ccccc2c1)N1CCN(c2ccc(O)cc2)CC1,101%
12,O=C1c2ccsc2SCCN1Cc1cccc(Cl)c1,110%
13,CCCOc1ccc(C(=O)NNC(=S)NC(=O)CC)cc1,169%
14,Cc1cccc(N2C(=O)c3cccc4c(N(C)CCO)ccc(c34)C2=O)c1,109%
15,Cc1ccc(-n2ncc(C#N)c2/N=C/N(C)C)cc1,103%
16,C=CCOc1ccccc1C(=O)/C=C1/C(=O)Nc2ccccc21,148%
17,O=c1cnnc(SCc2ccc([N+](=O)[O-])cc2)[nH]1,100%
18,Cc1ccc(S(=O)(=O)N2CCCC2C(=O)Oc2ccccc2)cc1 (stereo not given),99.3%
19,COCCNc1c(-c2ccc(O)cc2)nc2ccc(Cl)cn12,98.3%
20,O=C(Nc1nc(-c2ccc(F)cc2)cs1)c1cnccn1,101%

row,Compound,GFP response relative to DMSO
1,CS(=O)(=O)N1N=C(c2ccc3nccnc3c2)CC1c1ccccc1 (stereo not given),99.5%
2,O=C(NCCCSc1ccccc1)c1cc(Cl)ccc1O,110%
3,COc1ccc(N2C(=O)CC(Sc3ncn[nH]3)C2=O)c(OC)c1 (stereo not given),167%
4,CN1CCSc2ccc(C(=O)Nc3cccc(F)c3)cc21,121%
5,CCN(CC)CCCN(C(=O)c1ccc(Br)cc1)c1nc(-c2ccc(OC)cc2)cs1,94.4%
6,O=C(Nc1nccs1)C1CCCN1S(=O)(=O)c1ccc(F)cc1 (stereo not given),95.2%
7,O=C(c1ccccc1)c1ccccc1N1C(=O)C=CC1=O,263%
8,COc1ccc(N2CCN(C(=O)C3CCCN(S(=O)(=O)c4ccc(C)cc4)C3)CC2)cc1 (stereo not given),104%
9,Cc1cc(NCCCN2CCOCC2)n2nc(C)c(-c3ccc(F)cc3)c2n1,105%
10,CCC(C)(C)n1nnnc1C(c1ccc(O)c(OC)c1)N1CCc2ccccc2C1 (stereo not given),117%
11,COc1ccc(-c2csc(Nc3ncccc3C)n2)cc1,109%
12,O=S(=O)(Nc1ccc(Br)cc1)c1cccc2nonc12,95.6%
13,O=C(CSc1nnc(C2COc3ccccc3O2)o1)N1CCCC1 (stereo not given),95.1%
14,CCc1noc(C)c1C(=O)Nc1nc2ccc(OC)cc2s1,111%
15,CCc1ccc(C(=O)/C=C/c2ccc([N+](=O)[O-])o2)cc1,152%
16,CSc1ccc(-c2cc(=O)c3ccccc3o2)cc1,118%
17,COc1ccccc1C(=O)N1CCN(c2cccc(C(F)(F)F)c2)CC1,94.6%
18,COc1cc(/C=C2\N=C(c3ccccc3)OC2=O)ccc1OCc1c(C)no[n+]1[O-],96.5%
19,CC(C)C(=O)Nc1ccc(NC(=O)c2cc3ccccc3o2)cc1,102%
20,CCOC(=O)Cc1csc(NC(=O)CSc2nnc(-c3ccc(C)cc3)o2)n1,101%

# From PubChem BioAssay
